Tested on: U2OS
Assay: Multiplex assay against U2OS
Type: toxicity, cell-based
Conditions: human
Summary of the method: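 Per cents of healthy-nucleus cells form the tubulin, mitochondrial-mass and membrane-permeability phenotype values. Live cells were stained at seeding with Hoechst33342, BioTracker Green Microtubule Cytoskeleton Dye, MitoTracker Red and Annexin V Alexa Fluor 680. After compound addition they were imaged on a CQ1 microscope at 37°C and 5% CO2, and CellPathfinder machine-learning gating split them into Hoechst high-intensity objects or normal cells, normal cells into healthy, pyknosed or fragmented nuclei, and pyknosed cells into mitotic or apoptotic.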

[1] = 12 h, 1 µM, compound concentration 1 uM, replicate 1
[2] = 12 h, 1 µM, compound concentration 1 uM, replicate 2
[3] = 12 h, 10 µM, compound concentration 10 uM, replicate 1
[4] = 12 h, 10 µM, compound concentration 10 uM, replicate 2
[5] = 24 h, 1 µM, compound concentration 1 uM, replicate 1
[6] = 24 h, 1 µM, compound concentration 1 uM, replicate 2
[7] = 24 h, 10 µM, compound concentration 10 uM, replicate 1
[8] = 24 h, 10 µM, compound concentration 10 uM, replicate 2
[9] = 48 h, 1 µM, compound concentration 1 uM, replicate 1
[10] = 48 h, 1 µM, compound concentration 1 uM, replicate 2
[11] = 48 h, 10 µM, compound concentration 10 uM, replicate 1
[12] = 48 h, 10 µM, compound concentration 10 uM, replicate 2

Question: Which “Population Apoptotic (%)” value [1] does the source give for `O=C(Nc1cc(-c2ccccc2)nn1-c1ccccc1F)c1ccc([N+](=O)[O-])cc1` here?
Answer: 86%

Question: What about the “Population Fragmented Nuclei (%)” value [1] of the same compound?
Answer: 25%

Question: What about the “Population Healthy Nuclei (%)” value [1] of the same compound?
Answer: 66%

Question: And the “Population Hoechst High Intensity Objects (%)” value [1]?
Answer: 4%

Question: What about the “Population Membrane Permeable-Phenotype (%)” value [1] of the same compound?
Answer: 10%

Question: And the “Population Mitochondria Different-Phenotype (%)” value [1]?
Answer: 4%

Question: And the “Population Mitotic Cells (%)” value [1]?
Answer: 13%

Question: And the “Population Normal (%)” value [1]?
Answer: 95%

Question: And the “Population Pyknosed Nuclei (%)” value [1]?
Answer: 8%

Question: And the “Population Tubulin-Different-Phenotype (%)” value [1]?
Answer: 4%

Question: And the “Total Cell Count” value [1]?
Answer: 293

Question: And the “Population Apoptotic (%)” value [2]?
Answer: 91%

Question: What about the “Population Fragmented Nuclei (%)” value [2] of the same compound?
Answer: 14%

Question: What about the “Population Healthy Nuclei (%)” value [2] of the same compound?
Answer: 78%

Question: And the “Population Hoechst High Intensity Objects (%)” value [2]?
Answer: 1%

Question: And the “Population Membrane Permeable-Phenotype (%)” value [2]?
Answer: 9%

Question: And the “Population Mitotic Cells (%)” value [2]?
Answer: 8%

Question: And the “Population Normal (%)” value [2]?
Answer: 98%

Question: What about the “Population Pyknosed Nuclei (%)” value [2] of the same compound?
Answer: 6%

Question: And the “Population Tubulin-Different-Phenotype (%)” value [2]?
Answer: 9%

Question: What about the “Total Cell Count” value [2] of the same compound?
Answer: 182

Question: And the “Population Apoptotic (%)” value [3]?
Answer: 66%

Question: What about the “Population Fragmented Nuclei (%)” value [3] of the same compound?
Answer: 30%

Question: What about the “Population Healthy Nuclei (%)” value [3] of the same compound?
Answer: 60%

Question: And the “Population Hoechst High Intensity Objects (%)” value [3]?
Answer: 3%

Question: What about the “Population Membrane Permeable-Phenotype (%)” value [3] of the same compound?
Answer: 11%

Question: What about the “Population Mitochondria Different-Phenotype (%)” value [3] of the same compound?
Answer: 5%

Question: What about the “Population Mitotic Cells (%)” value [3] of the same compound?
Answer: 33%

Question: What about the “Population Normal (%)” value [3] of the same compound?
Answer: 96%

Question: And the “Population Pyknosed Nuclei (%)” value [3]?
Answer: 9%

Question: What about the “Population Tubulin-Different-Phenotype (%)” value [3] of the same compound?
Answer: 7%

Question: What about the “Total Cell Count” value [3] of the same compound?
Answer: 293

Question: What about the “Population Apoptotic (%)” value [4] of the same compound?
Answer: 94%

Question: What about the “Population Fragmented Nuclei (%)” value [4] of the same compound?
Answer: 12%

Question: And the “Population Healthy Nuclei (%)” value [4]?
Answer: 73%

Question: What about the “Population Hoechst High Intensity Objects (%)” value [4] of the same compound?
Answer: 0%

Question: And the “Population Mitochondria Different-Phenotype (%)” value [4]?
Answer: 8%

Question: What about the “Population Mitotic Cells (%)” value [4] of the same compound?
Answer: 5%

Question: And the “Population Normal (%)” value [4]?
Answer: 100%

Question: What about the “Population Pyknosed Nuclei (%)” value [4] of the same compound?
Answer: 13%

Question: What about the “Population Tubulin-Different-Phenotype (%)” value [4] of the same compound?
Answer: 6%

Question: And the “Total Cell Count” value [4]?
Answer: 134

Question: What about the “Population Apoptotic (%)” value [5] of the same compound?
Answer: 91%

Question: What about the “Population Fragmented Nuclei (%)” value [5] of the same compound?
Answer: 24%

Question: What about the “Population Healthy Nuclei (%)” value [5] of the same compound?
Answer: 68%

Question: And the “Population Hoechst High Intensity Objects (%)” value [5]?
Answer: 3%

Question: What about the “Population Membrane Permeable-Phenotype (%)” value [5] of the same compound?
Answer: 6%

Question: What about the “Population Mitochondria Different-Phenotype (%)” value [5] of the same compound?
Answer: 4%

Question: What about the “Population Mitotic Cells (%)” value [5] of the same compound?
Answer: 8%

Question: What about the “Population Normal (%)” value [5] of the same compound?
Answer: 96%

Question: And the “Population Pyknosed Nuclei (%)” value [5]?
Answer: 7%

Question: What about the “Population Tubulin-Different-Phenotype (%)” value [5] of the same compound?
Answer: 5%

Question: What about the “Total Cell Count” value [5] of the same compound?
Answer: 342

Question: And the “Population Apoptotic (%)” value [6]?
Answer: 100%

Question: What about the “Population Fragmented Nuclei (%)” value [6] of the same compound?
Answer: 15%

Question: And the “Population Healthy Nuclei (%)” value [6]?
Answer: 76%

Question: What about the “Population Hoechst High Intensity Objects (%)” value [6] of the same compound?
Answer: 1%

Question: And the “Population Membrane Permeable-Phenotype (%)” value [6]?
Answer: 9%

Question: And the “Population Mitochondria Different-Phenotype (%)” value [6]?
Answer: 5%

Question: What about the “Population Mitotic Cells (%)” value [6] of the same compound?
Answer: 0%

Question: What about the “Population Normal (%)” value [6] of the same compound?
Answer: 98%

Question: What about the “Population Pyknosed Nuclei (%)” value [6] of the same compound?
Answer: 8%

Question: What about the “Population Tubulin-Different-Phenotype (%)” value [6] of the same compound?
Answer: 6%

Question: And the “Total Cell Count” value [6]?
Answer: 226

Question: And the “Population Apoptotic (%)” value [7]?
Answer: 91%

Question: And the “Population Fragmented Nuclei (%)” value [7]?
Answer: 25%

Question: And the “Population Healthy Nuclei (%)” value [7]?
Answer: 64%

Question: And the “Population Hoechst High Intensity Objects (%)” value [7]?
Answer: 1%

Question: What about the “Population Membrane Permeable-Phenotype (%)” value [7] of the same compound?
Answer: 7%

Question: What about the “Population Mitochondria Different-Phenotype (%)” value [7] of the same compound?
Answer: 3%

Question: And the “Population Mitotic Cells (%)” value [7]?
Answer: 8%

Question: What about the “Population Normal (%)” value [7] of the same compound?
Answer: 98%

Question: What about the “Population Pyknosed Nuclei (%)” value [7] of the same compound?
Answer: 9%

Question: What about the “Population Tubulin-Different-Phenotype (%)” value [7] of the same compound?
Answer: 5%

Question: What about the “Total Cell Count” value [7] of the same compound?
Answer: 353

Question: And the “Population Apoptotic (%)” value [8]?
Answer: 100%

Question: What about the “Population Fragmented Nuclei (%)” value [8] of the same compound?
Answer: 14%

Question: What about the “Population Healthy Nuclei (%)” value [8] of the same compound?
Answer: 76%

Question: What about the “Population Hoechst High Intensity Objects (%)” value [8] of the same compound?
Answer: 0%

Question: And the “Population Membrane Permeable-Phenotype (%)” value [8]?
Answer: 11%

Question: What about the “Population Mitochondria Different-Phenotype (%)” value [8] of the same compound?
Answer: 8%

Question: And the “Population Mitotic Cells (%)” value [8]?
Answer: 0%

Question: What about the “Population Normal (%)” value [8] of the same compound?
Answer: 99%

Question: And the “Population Tubulin-Different-Phenotype (%)” value [8]?
Answer: 8%

Question: What about the “Total Cell Count” value [8] of the same compound?
Answer: 164

Question: And the “Population Apoptotic (%)” value [9]?
Answer: 89%

Question: What about the “Population Fragmented Nuclei (%)” value [9] of the same compound?
Answer: 17%

Question: And the “Population Healthy Nuclei (%)” value [9]?
Answer: 73%

Question: What about the “Population Hoechst High Intensity Objects (%)” value [9] of the same compound?
Answer: 2%

Question: What about the “Population Membrane Permeable-Phenotype (%)” value [9] of the same compound?
Answer: 9%

Question: And the “Population Mitochondria Different-Phenotype (%)” value [9]?
Answer: 5%

Question: And the “Population Mitotic Cells (%)” value [9]?
Answer: 10%

Question: What about the “Population Normal (%)” value [9] of the same compound?
Answer: 97%

Question: What about the “Population Pyknosed Nuclei (%)” value [9] of the same compound?
Answer: 8%

Question: What about the “Population Tubulin-Different-Phenotype (%)” value [9] of the same compound?
Answer: 5%

Question: What about the “Total Cell Count” value [9] of the same compound?
Answer: 475

Question: And the “Population Apoptotic (%)” value [10]?
Answer: 90%

Question: What about the “Population Fragmented Nuclei (%)” value [10] of the same compound?
Answer: 12%

Question: And the “Population Healthy Nuclei (%)” value [10]?
Answer: 79%

Question: And the “Population Hoechst High Intensity Objects (%)” value [10]?
Answer: 1%

Question: And the “Population Membrane Permeable-Phenotype (%)” value [10]?
Answer: 6%

Question: What about the “Population Mitochondria Different-Phenotype (%)” value [10] of the same compound?
Answer: 4%

Question: And the “Population Normal (%)” value [10]?
Answer: 98%

Question: And the “Total Cell Count” value [10]?
Answer: 371

Question: And the “Population Apoptotic (%)” value [11]?
Answer: 81%

Question: And the “Population Fragmented Nuclei (%)” value [11]?
Answer: 20%

Question: What about the “Population Healthy Nuclei (%)” value [11] of the same compound?
Answer: 67%

Question: And the “Population Hoechst High Intensity Objects (%)” value [11]?
Answer: 2%

Question: What about the “Population Membrane Permeable-Phenotype (%)” value [11] of the same compound?
Answer: 8%

Question: What about the “Population Mitochondria Different-Phenotype (%)” value [11] of the same compound?
Answer: 4%

Question: And the “Population Mitotic Cells (%)” value [11]?
Answer: 18%

Question: And the “Population Normal (%)” value [11]?
Answer: 97%

Question: What about the “Population Pyknosed Nuclei (%)” value [11] of the same compound?
Answer: 12%

Question: What about the “Population Tubulin-Different-Phenotype (%)” value [11] of the same compound?
Answer: 6%

Question: And the “Total Cell Count” value [11]?
Answer: 445

Question: What about the “Population Apoptotic (%)” value [12] of the same compound?
Answer: 89%

Question: And the “Population Fragmented Nuclei (%)” value [12]?
Answer: 10%

Question: And the “Population Healthy Nuclei (%)” value [12]?
Answer: 76%

Question: And the “Population Membrane Permeable-Phenotype (%)” value [12]?
Answer: 11%

Question: And the “Population Mitochondria Different-Phenotype (%)” value [12]?
Answer: 8%

Question: And the “Population Mitotic Cells (%)” value [12]?
Answer: 10%

Question: And the “Population Pyknosed Nuclei (%)” value [12]?
Answer: 13%

Question: And the “Population Tubulin-Different-Phenotype (%)” value [12]?
Answer: 8%

Question: What about the “Total Cell Count” value [12] of the same compound?
Answer: 226

From ChEMBL document CHEMBL5058577, “EUbOPEN Chemogenomics Library 2 (Multiplex)” (2022)
